# The source made the active and inactive calls.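 Rule for the calls, unless noted: active = GFP response above 150% of the DMSO level; inconclusive = fewer than 70 events counted for a yeast strain; inactive = the rest.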
# What was measured:
# [1] = RPL19A-GFP modulators, yeast TOR pathway, confirmation, cell-based, S. cerevisiae, flow cytometry, cherry picks, mother/daughter gates (AID 2270;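 active = GFP response below 50% of the DMSO control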); settings: S. cerevisiae RPL19A-GFP strain, 3 h, at 10 µM, stronger effect = lower value, 100 = same GFP as DMSO wells
# [2] = LAP4-GFP expression modulators in yeast, confirmation, cell-based, cherry picks, flow cytometry, mother/daughter gates (AID 2271;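 active = GFP response above 150% of the DMSO control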;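 note: ratio of sample to DMSO plate mean so 100% equals DMSO level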); settings: S. cerevisiae LAP4-GFP strain, 3 h, at 10 µM, stronger effect = higher value, 100 means same as DMSO control
# Summary of the method: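 System – GFP-fusion yeast strain · Amount – 0.2 OD600 cells · Buffer or medium – SC growth medium · Dosing – single test-compound dose, 10 µM final · Schedule – 3 h treatment at 30 °C with rotation · Detection – GFP by flow cytometry · Read-out – per-gate (all, mother, daughter) GFP response vs DMSO · Benchmarks – positive rapamycin (400 ng/mL), negative DMSO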
# [3] = modulators of MEP2-GFP levels in yeast, confirmation, S. cerevisiae, flow cytometry GFP, cherry picks (AID 2272;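 active = GFP response above 150% of the DMSO control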;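 note: ratio of well signal to plate DMSO mean so 100% equals DMSO level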); settings: S. cerevisiae MEP2-GFP strain, 3 h, at 10 µM, stronger effect = higher value
# [4] = AGP1-GFP expression modulators, hit retest, confirmation, cell-based, flow cytometry, S. cerevisiae, cherry picks (AID 2273);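 note: median GFP channel fluorescence over the whole cell population gate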; settings: S. cerevisiae AGP1-GFP strain, 3 h, at 10 µM
# [5] = modulators of CIT2-GFP expression in yeast, confirmation, S. cerevisiae, GFP fusion, cherry picks, mother/daughter gates (AID 2274); settings: S. cerevisiae CIT2-GFP strain, flow cytometry, 3 h, at 10 µM, stronger effect = higher value
# [6] = measured here: daughter cell gate
# [7] = measured here: mother cell gate
# [8] = measured here: daughter cell gate response
# [9] = measured here: mother cell gate response
Compound,GFP response vs DMSO [1],"GFP response vs DMSO [1, 6]","GFP response vs DMSO [1, 7]",GFP response relative to DMSO [2],"GFP response relative to DMSO [2, 8]","GFP response relative to DMSO [2, 9]",GFP response vs DMSO [3],"GFP response, % of DMSO [4]","GFP response, % of DMSO [5]","GFP response, % of DMSO [5, 6]","GFP response, % of DMSO [5, 7]"
CC(C)c1nnc(NC(=O)c2nc(S(=O)(=O)Cc3ccccc3)ncc2Cl)s1,98.5% (inactive),101%,95.4%,102% (inactive),101%,100%,106% (inactive),102% (inactive),100% (inactive),99.3%,99.3%
COc1ccc(-c2ccc(SCC(=O)N3c4ccccc4CC3C)nn2)cc1OC (stereo not given),99.1% (inactive),98%,99.3%,100% (inactive),101%,101%,102% (inactive),99.3% (inactive),96.4% (inactive),96.4%,95.6%
CCc1nnc(NC(=O)c2nc(S(=O)(=O)Cc3ccc(C)cc3)ncc2Cl)s1,98.2% (inactive),99.1%,98.6%,105% (inactive),105%,102%,102% (inactive),103% (inactive),101% (inactive),102%,99.1%
O=C(O)c1ccccc1C(=O)N1CCN(c2cccc(Cl)c2)CC1,97.2% (inactive),97%,98.1%,100% (inactive),97.9%,96.5%,97.5% (inactive),95.4% (inactive),96.4% (inactive),98.3%,95.6%
O=C(Oc1ccnc2cc(Cl)ccc12)N1CCCCCC1,99.3% (inactive),97.3%,95%,114% (inactive),111%,117%,437% (active),185% (active),92.6% (inactive),93.2%,89.1%
O=C(Cn1cc(/C=C\[N+](=O)[O-])c2ccccc21)Nc1ccccc1,97.4% (inactive),97.4%,97.6%,94.1% (inactive),94.4%,94%,98.3% (inactive),94.7% (inactive),99.7% (inactive),101%,99.7%
Cc1cccn2c(=O)c(/C=C(\C#N)C(=O)NCc3ccco3)c(N3CCCCCC3)nc12,97% (inactive),97.3%,97.2%,96.2% (inactive),95.6%,98.3%,97.8% (inactive),95.4% (inactive),90% (inactive),89.9%,86.9%
Cn1c(=O)c(C(=O)NC2CCCCCCC2)c(O)c2ccccc21,101% (inactive),102%,103%,93.8% (inactive),94.1%,96.2%,95.7% (inactive),98.9% (inactive),107% (inactive),105%,111%
O=C(Nc1nc(-c2ccccn2)cs1)c1cc2ccccc2o1,97.4% (inactive),96.7%,83.7%,285% (active),163%,215%,129% (inactive),120% (inactive),124% (inactive),104%,91%
CCOc1ccccc1N1CCN(C(=O)c2ccccc2)CC1,97.6% (inactive),98.5%,98.8%,101% (inactive),101%,103%,102% (inactive),101% (inactive),101% (inactive),100%,99.1%
Nc1ccc(C(=O)N/N=C/c2ccccc2)cc1,105% (inactive),102%,106%,102% (inactive),99.1%,102%,101% (inactive),108% (inactive),100% (inactive),101%,99.3%
O=C(Nc1cc(Sc2ccccn2)cc([N+](=O)[O-])c1)c1ccc(Cl)cc1,99% (inactive),99.6%,99.2%,99.2% (inactive),101%,97.2%,100% (inactive),97.4% (inactive),101% (inactive),101%,99.7%
CCOc1ccc(-c2nc(-c3ccc(OC)cc3)no2)cc1OCC,101% (inactive),101%,101%,94.2% (inactive),92.2%,93.6%,102% (inactive),96% (inactive),99.3% (inactive),100%,99.1%
Cn1cc(/C=C/c2cc[n+](C)cc2)c2cc(F)ccc21,102% (inactive),102%,102%,115% (inactive),117%,116%,134% (inactive),103% (inactive),115% (inactive),116%,114%
COc1ccccc1C1CC(c2c(-c3ccccc3)c3cc(Cl)ccc3[nH]c2=O)=NN1S(C)(=O)=O (stereo not given),97.6% (inactive),98.9%,97.4%,106% (inactive),107%,105%,119% (inactive),96.4% (inactive),113% (inactive),112%,112%

# Reference: PubChem BioAssay
